Assay [1] has as its target T1, Sodium-dependent dopamine transporter (Rattus norvegicus, UniProt P23977). Briefly: Displacement of [3H]WIN-35428 from dopamine transporter in rat caudate putamen tissue. It is filed as tissue-based. The gist of the method:
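Compounds were tested as oxalate salts unless noted; some were hydrochloride or fumarate. Values are mean ± SEM of three experiments, each run in triplicate.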

The species named for another assay is Rattus norvegicus. The assay can be described thus: Compound was evaluated for its ability to inhibit uptake of [3H]-dopamine into rat caudate putamen tissue. The assay is classed as functional.
The target of assay [2] is T1, Sodium-dependent dopamine transporter. The assay can be described thus: Compound was evaluated for its ability to displace [3H]WIN-35428 from dopamine transporter in rat caudate putamen tissue. The assay is classed as tissue-based.
Setting [3] is: Rattus norvegicus, Caudate-putamen.

T1 sequence (P23977 whole entry): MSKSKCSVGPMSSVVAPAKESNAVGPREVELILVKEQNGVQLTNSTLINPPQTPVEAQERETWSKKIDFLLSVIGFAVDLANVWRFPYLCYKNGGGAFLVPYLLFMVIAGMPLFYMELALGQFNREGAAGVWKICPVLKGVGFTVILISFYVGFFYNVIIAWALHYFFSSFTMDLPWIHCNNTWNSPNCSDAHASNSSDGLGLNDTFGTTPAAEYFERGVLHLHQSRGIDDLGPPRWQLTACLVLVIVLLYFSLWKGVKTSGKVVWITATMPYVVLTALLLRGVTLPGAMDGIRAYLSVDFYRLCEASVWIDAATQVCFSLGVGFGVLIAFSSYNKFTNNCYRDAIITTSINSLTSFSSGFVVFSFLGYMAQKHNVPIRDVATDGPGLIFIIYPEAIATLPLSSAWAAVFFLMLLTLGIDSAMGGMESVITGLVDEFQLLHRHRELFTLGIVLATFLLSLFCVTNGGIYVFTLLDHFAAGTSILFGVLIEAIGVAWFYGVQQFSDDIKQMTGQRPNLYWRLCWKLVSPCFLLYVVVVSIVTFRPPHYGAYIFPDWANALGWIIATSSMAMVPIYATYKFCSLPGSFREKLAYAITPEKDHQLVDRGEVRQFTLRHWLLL

`COC(=O)C[C@@H]1C2C[C@H](C)C(C[C@@H]1Cc1ccccc1)N2C` (stereo partly specified) displayed a Ki in assay [1] of 0.211 µM.

As to `COC(=O)CC1C(Cc2ccccc2)CC2CCC1N2C` (stereo unspecified), the Ki in assay [1] stood at 0.033 µM. 161 nM corresponded to half-maximal inhibition in the assay filed under Rattus norvegicus (IC50). Take `COC(=O)[C@@H]1C2CC[C@H](C[C@@H]1c1ccccc1)N2C`: the figures for the IC50 (in assay [2]; in the assay filed under Rattus norvegicus (setting [3])) were 314 nM and 373 nM, respectively. `COC(=O)C[C@H]1C2C[C@@H](Cc3ccccc3)C(C[C@@H]1Cc1ccccc1)N2C` (stereo partly specified): the Ki in assay [1] came out at 7.59 µM.

For `COC(=O)C[C@@H]1C2C[C@@H](Cc3ccccc3)C(C[C@@H]1Cc1ccccc1)N2C` (stereo partly specified), in assay [1], the Ki was 3.08 µM.

Compound `COC(=O)C[C@@H]1C2CCC(C[C@@H]1Cc1ccccc1)N2C` (stereo partly specified) registered an IC50 in the assay filed under Rattus norvegicus (setting [3]) of 94 nM.

Regarding `COC(=O)CC1=C(Cc2ccccc2)CC2C(Cc3ccccc3)CC1N2C` (stereo unspecified), in assay [1], the Ki turned out to be 4.83 µM. Still for that read-out and setting: in the case of `COC(=O)CC1C(Cc2ccccc2)CC2C(Cc3ccccc3)CC1N2C` (stereo unspecified) it was 3.08 µM. In assay [1], `COC(=O)CC1C(Cc2ccccc2)CC2CCC1N2C` (single isomer, unassigned; (+)) came in with a Ki of 0.06 µM. In addition, the IC50 in the assay filed under Rattus norvegicus was 208 nM. In turn, `CC[C@@H]1CC2[C@@H](CC(=O)OC)[C@@H](Cc3ccccc3)CC1N2C` (stereo in doubt; 19c) gave a Ki in assay [1] of 0.307 µM. On to `CCCC[C@@H]1CC2[C@@H](CC(=O)OC)[C@@H](Cc3ccccc3)CC1N2C` (stereo in doubt; 19e), for which the affinity in assay [1] corresponds to a Ki of 8.58 µM. Take `COC(=O)CC1C(Cc2ccccc2)CC2CCC1N2C` (stereo in doubt; 20a): the IC50 in the assay filed under Rattus norvegicus turned out to be 457 nM.

The compound `CC[C@@H]1CC2[C@@H](CC(=O)OC)[C@@H](Cc3ccccc3)CC1N2C` (stereo in doubt; 20c) returned a Ki in assay [1] of 1.15 µM. Compound `CCC[C@H]1CC2[C@@H](CC(=O)OC)[C@@H](Cc3ccccc3)CC1N2C` (stereo in doubt; 20d) came in with a Ki in assay [1] of 7.24 µM. In assay [1], `CCCC[C@@H]1CC2[C@@H](CC(=O)OC)[C@@H](Cc3ccccc3)CC1N2C` (stereo in doubt; 20e) showed a Ki of 19.7 µM. On to `COC(=O)C[C@H]1C2C[C@@H](C)C(C[C@@H]1Cc1ccccc1)N2C` (stereo in doubt; 21b), for which the Ki in assay [1] amounted to 0.057 µM. In the assay listed under Rattus norvegicus, this compound displayed an IC50 of 107 nM. Compound `CCC1CC2C(CC(=O)OC)C(Cc3ccccc3)CC1N2C` (stereo in doubt; 21c) displayed a Ki in assay [1] of 3.11 µM.

Take `CCCC1CC2C(CC(=O)OC)C(Cc3ccccc3)CC1N2C` (stereo in doubt; 21d): in assay [1], the Ki was 5.85 µM. As to `COC(=O)C[C@H]1C2C[C@@H](C)C(C[C@@H]1Cc1ccccc1)N2C` (stereo in doubt; 22b), the Ki in assay [1] is 0.294 µM. The IC50 in the assay listed under Rattus norvegicus was 532 nM. Turning to `CCC1CC2C(CC(=O)OC)C(Cc3ccccc3)CC1N2C` (stereo in doubt; 22c), the affinity in assay [1], expressed as Ki, was 6.21 µM. On to `CCCC1CC2C(CC(=O)OC)C(Cc3ccccc3)CC1N2C` (stereo in doubt; 22d), for which the affinity in assay [1] corresponds to a Ki of 57.3 µM.

As usually defined, the Ki is the equilibrium dissociation constant of an inhibitor or competing ligand from its target. A word on the IC50: it is the concentration that gives 50% inhibition.

The values above are taken from ChEMBL document CHEMBL1130279 (J Med Chem, 1997).
